Measured values reported in the RNAGym collection of RNA variant scans (doi:10.1126/science.aae0568).
This sample holds only a part of the variants without activity.

B1: tRNA (parent)
chain: GUUCCGUUGGCGUAAUGGUAACGCGUCUCCCUCCUAAGGAGAAGACUGCGGGUUCGAGUCCCGUACGGAACG

Variants of: B1
Experiment: yeast fitness relative to wild type (ratio to wild type); higher = fitter; tRNA-Arg(CCU), competitive growth, 37 C, YPD
Outline: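 Variants of the tRNA-Arg(CCU) gene, chemically synthesised with a 3% per-site mutation rate at 69 sites, were placed at the native genomic locus in Saccharomyces cerevisiae. The pooled strains were competed in YPD at 37°C for 24 hours in six parallel replicates. Gene amplicons from the start population and from each end population were read by 100-nucleotide paired-end sequencing. Darwinian fitness relative to wild type came from changes in genotype frequencies; genotypes needed ≥ 100 starting reads, and estimates < 0.5 were set to 0.5.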

Variant	yeast fitness
GUUCCGUUGGCGUAAUGGUAACGUGGCUCUCUCCUAAGCAGAAGACUGCGGGUUCGAGUCCCGUACGGAACG	≤ 0.5
GUUCCGUUGGCGUAGUGGUAACGCGUCUCCCUCUUAAGGAGUAGACAGCGGGUUCGGGUCCCGUACGGAACG	≤ 0.5
GUUCCGUUGGCGUAAUGGUAACGCGUCUCCCUCCUAAGGAGAAGACUCCGGGUUCGAGUCCCGUAUGGAACG	0.932
GUUCCGUUGGCGUAAUGAUAACGCGUCUCCCUCCUAAGGAGACGACUGCGGGUUCGAGUCCCGUACGGAACG	0.637
GUUCCGUUGGCGUAGUGGUAACGCGUCUCCCUCCUAAGGAGAAGACUGGGGGUUCCAGUCCCGUACGGAACG	≤ 0.5
GUUCCGUUGGCGUAAUGGUAACGCGUCUCCCUCCUAAGGAGUAGACUGCGGGUUCGAGUCCAGUUCGGAACG	0.604
GUUCCGUUGGCGUGAUGGUAACGCGUCUUCCUCCUAAGGAGAAGUCUGCGGGUUCGAGUCCCGUACGGAACG	0.626
GUUCCGUUGGCGUAAUGGUAGCGCGUCUCCCUCCUAAGGAGAAGACUGCGGGUUCGAAUCCCGUACGGAACG	1.01
GUUCUGUUGGCGUAAUGGUAGCGCGUCCCCCUCCUGAGGAGAAGACUGCGGGUUCGAGUCCCGUACGGGACG	0.599
GUACCGAUGGCGUAAUGGUAACCCGUCUCCCUCCUAAGGAGCAGACAGGGGGUUCGAGUCCCGUACGGAACG	≤ 0.5
GUUCCGUUGGCGUAAUGGUUACGCGUCUCCCUCCUAAGGAGAAGACUGAGGGUUCGAGUCCCGUACGGAACG	0.708
GUUCCGUUGGUGUAAUGGUAAUGCGUCUCCCUCCUAAGGAGAAGACUGCGGGUUUGAGUCCCGUACGGAACG	0.681
GUACCGUUGGCGUAAUGGUAACGGGUCUCCCUCCUAAGGAGAAGACCGCGGGUUCGUGUCCCGUACGGAACG	≤ 0.5
GUUCCGUUGGCGUAAUGGUAACGUAUCUCUCUCCUAAGGAGAAGACUGCAGGUUCAAGUCCCGUACGGAACG	≤ 0.5
GUUCCGAUGGCGUAAUGGUACCGCGUCUCCCUCCUAAGGAGAAGGCUGCGGGUUCGAGUCCCGUACGGAACG	0.571
GUUCCGUUGGCGUAAUGGUAACGUGUCUCCCUCCUAAGGAGAAGACUACGGGUUCGAGUCCGGUACGGUACG	0.606
GUUCCGUUGGCGUAGUGGUAACGCGUCUCACUCCUAAGGAGAAGACUGGGGGUUUGAGUCCCGUACGGAACG	≤ 0.5
GUUCCGUUGGCGUAUUGGUAACGCGUCUCUCUCCUAAGGAGAAGACUGCGGGUUCGGGUCCCGUACGGAACG	≤ 0.5
GUUCCGUUGACGUAAUGGUAACGCGUCUCCCUCCUAAGGAGACGACUGCGGGUUCGAGUCCCGUACGGAACG	0.811
GUUCCGUUGGCGUAGUGGUAACGCGUCUCCCUCCUAAGGAAAAGACUGAGGGUUCGAGUCCCGUAAGGAACG	0.53
GUUCCGUUCGCGUAAUGGUAACGCGUCUCCCUCCUAAGGAGAAAACUGCGGGUUCGAGUCCCGUACGGAACG	0.673
GUUCCGUUGGCGUAAUGGUUACGCGUCUCCCUCCUAAGGAGAAGUCUGCGGGUUGGAGUCCCGUACGGAACG	0.533
GUUCGGUUGGCGUAAUGGUAACGUGUCUCCCUUUUAAGGAGAAAACUGCGGGUUCGAGUCCGGUACGGAACG	≤ 0.5
GUUCCGUUGGCGUAAUGGUAACGCCUCUUCCUCCUAAGGAGUAGACUGCGGGUUCGAGUCCCGUACGGAACG	0.664
GUUCCGUUGGCGUAAUGGUAACGUGUCUCCCUCCUAAGGAGAAGACUGCGGGUUCCAGUCCCGUACGGAACG	0.792

Variant	yeast fitness
GUUCCGUUGGCGUAAUGGUAACGCGUGUCCCUCCUAAGGAGCAGACUGCCGGUUCAAGUCCCGUAGGGAACG	≤ 0.5
GUUCCGUUGGCGUAAUGGUAACGCGUCUCCCGCCUAAGGAGAAGACUGCGGGUUCGAGUCCCGUGCGGAACG	0.718
GUUCCGAUGGCGUAAUGGUAACACGUCUCCCUCCUAAGGAGAAGACUGCGGGUUCGAGUCCCGUACGGAACG	0.722
GUUCCGUUGGCGUAAUGGUAUCGUGUCUCCCUCCUAAGGAGAAGACUGCGGGUUCCAGUCCCACACCGAACG	≤ 0.5
GCUCCGUUGGCGUAAUGGUAACGCGUCUCCCUCCUAAGGAGAAGACUACGGGUUCGAGUCCCGUACGGCACG	0.705
GUUCCGUUGGAGUAAUGGUAACGGGUCUCGCUCCUAAGGAGAAGACUGCGGGUUCAAGUCCCGUACGGAACG	≤ 0.5
GUUGCGUUGGCGUAAUGGUAACGCGUCUCCCUCCUAAGGCGAAGACUGGGGGUUGGAGUCCCGUACGGUACG	≤ 0.5
GUUCCGUUGACGUAAUGGUCACGCGUCUCCCUCCUAAAGAAAAGACUGUGGGUUCGUGUCCCGUACGGAACG	≤ 0.5
GUUACGUUGGCGUAAUGGUACUGCGUCUCCCUCCUAAGGAGAAGACUGCCAGUUCGAGUCCCGUACGGAUCG	0.559
GUUACGUUGGGGGAAUGGUAACGCAUCUCCCUCCUAAGGAGAAGACUGCGGGUUCGAGUCCCGUACGGAACG	≤ 0.5
GUUCCGUUGGCGUAAUGGUAACGCGUCUUUCUCCUAAGGAGAAGACUGCGGGUUCGAGUCCCGUACGGAACG	0.763
GUUCCGUUGGCGUAAAGGUAACGCGUCUCCAUCCUAAGGAGAAGACUGCGGGUUCGAGUCCCGUACGGCACG	0.633
GUUCCAUUGGCGUAUUGGUGACGCGUCUCCCUCCUAAGGAGAAGACUGCGGGUUCGAGUCCCGUACGGAACG	≤ 0.5
GUUCCGUUGGCGUAAUGGUAACGCGUCUCCCUCCUAAGGAGAACACUGCGGGUUCGAGUCCCGGACGGAACG	0.653
GUUCCGUUGGCGAAAUGGUAACGCGUCUCCCUCCUAAGGAGAAGACUGCGGGUUCGAGUCUCGUACGGAACG	0.786
GUUCCGUUGGCGUAAUGGUAACGCGUCUCCCUCCUAAGGAGAAGACCGCGGGUUCGAGACCCCUACGGAACG	0.58
GUUCCGUUGGCGUAAUGGUAACGCGUCUCCCUCCUAAGGAGAAGCCUGCGGGCUCGAGUCCCGUAUGGAACG	≤ 0.5
GUUCCGUAGGCGUAAUGGUAACGCGUCUCCCUCCUAAGGAGAACACUGCGGGUUCGAGUCCUGUACGGAACG	≤ 0.5
GUUGCGUUGGGGUAAUGGUAACGCGACUCCCUCCUAAGGAGAAGACUGCGGGUUCGAGUGCCGUACGGAACG	≤ 0.5
GUUCCGUUGGCGUAAUGGUAACACGUCUCCCUCCUAAGGCGAAGACUGCGGGUUGGAGUCCCGUACGGAACG	≤ 0.5
GUUCCGUUGGCGUGAUGGUAACGCGUCUCCAUCCUAAGGAGAAGACCGCGGGUUCGAGUCCCGUACGGAUCG	≤ 0.5
GUUCAGUUGGCGUAAUGGUAACGCGUCUCCUUCCCAAGGAGAAGACUGCAGGUUCGAGUCCCGUACGGAACG	0.565
GUUCCGUUGGCGUAAUGGUAACGCGUCUCACCCCUAAGGAGAAGACUGCGGGUUCGAGUCCCGUACGGAACG	0.892
GUUCCGUUGGCGUAAUGGUAACGCGUCUCCCUACGAAGGAGAAGACUGUGGGUUCGAGUCCCGUACGGAACG	0.904
GUUCCAUAGGCGUAAUGGUAACGCGUCUCCCUCCUAAGGAGAAGACUGCGGAUUCCAGUCCCGUACGGAACG	≤ 0.5

Variant	yeast fitness
GUUCCGUUGGCGUAAAGGUAACGCGUCUCCCUCCCAAGGAGAAGACUGCGGGUUCGAGUCGCGUGCGGAACG	≤ 0.5
GUUCCGUCGGCGUAAUGGUCACGCGUCUCCCUCCUAAGGAGAAGACUGCGGGUUCAAGUCUCGUACGGAACG	0.532
GUUCCGUUGACGAAAUGGUAACGUGUCUCCCUCCUAAGGAGAAGACUGCGGGUUCGAGUCCCGUACGGAACG	0.599
GUUCCGUUGGCGCGAUGGUAACGCGUCUCCUUCCUAAGGAGAAGACUGCGGGUUCGAGUCCCGUACGGAACG	0.824
GAUCCGUUGGCGUAAUGGUAACGCAUCUCCCUCCUAAGGAGAAGACUGCGGGUUCGAGUCCCGUACGGGACG	0.576
GGUCCGUUGGCGUAAUGGUAAUGGGUCUCCCUCCUAAGGAGAAGACUGCGGGUUCGAGUCCCGUAUGGAGCG	≤ 0.5
GUUCCGUUGGCGUAAUGAUAACACGUCUCCCUCCUAAGGAGAAGACUGCGGGUUCGACUCCCGUACGGACCG	≤ 0.5
GUUCAGUUGGCGUGAUGGUAACGCGUCUCCCUCCUAAGGAGAAGACUGCGGGUUCGAGUGCCGUACGGAACG	≤ 0.5
GUUCCGUUGGCGUUAUAGUAAUGCGUCUCCCUCCUAAGGAGAAGACUGCGGGUUCGAGUCCCCUACGGAACG	≤ 0.5
GUCCCGUUGGCGUAAUGGUAACGCGUCACCCUCUUAAGGAGAAGACCGCGGGUUCGAGUUCCGUACGGAACG	≤ 0.5
GUUCUGUUGCCGUAAUGGUAACGCGUCUCUCUCCUAAGGAGAAGACUGCGGGUUCGAGUCCCGUACGGAACG	≤ 0.5
GUUCCGUUGGCGUAAUGGUAACGCGUCUCGCUCAUAAGGAGAAGACUGGAGGUUCGAGUCCCGAACGCAACG	≤ 0.5
GUUACGUUGGCGUAAUGGUAACGCGUCUCCCUCCUAAGGAGAAGACUGCGGGUUCGGGUCCCGUACGGACCG	0.617
GCUCCGUUGGCGUAAUGGUAACGGGUCUCCCUCCUAAGGAGAAGACUGCGGGUUCGAGUCCCGUACGGAACG	0.946
GUUUCGUUGGCGUAAUGGUGACGCGUAUCCCUCCUAAGGAGAAGACUGCGGAUUCGAGUCCCGUACGGAACG	≤ 0.5
GUUCCGUUGGCGUAAUGGUAAGGCGUCUGCCUUCUAAGGAGGAGACUGCGGGUUCGAGUCCCGUACGGAACG	≤ 0.5
GUUCCGUUGGCGUAAUGGUAACGCGUCUCCCUGCUAAGGAGAAGACCGCGGCUUCGAGUCUCGUACGGAACG	≤ 0.5
GUUCCGUGGGCGUAAUGGUAACGGGUCUCCCUCCUAAGGAGAAGACUGCGGGUUCGAGUCCCGUACGGAACG	0.537
GUUCCGUUGGCGUAAUGGUAACGCGUCUCCCGCCUAAGGUGAAGACUGCGGAUUCGUGUCCCGUCCGGAACG	≤ 0.5
GUUCCGUUGGCGCAAUGGUAACGCGUCUCCCUCCUAAGGAGUAGACUGCGGGUCCGAGUCCCGUACGGAACG	0.592
GUUCCGUUGGCGUAAUGGUAACGCGUCUCCCUCCUAAGGAGAAGACUGGGGGUUCGAGUCCCGUAAUGAACG	≤ 0.5
GUUCCGUUGGCGUAAUGGUAACGCGUCUCCCCCCUAUGGAGAAGACUACGGGUUCGAGUCCCCUACGGAACG	≤ 0.5
GUCCCGUUGGCGUAAUGGUAAUGCGUCUCCCUCCUUAGGAGAAGACUGCGGGUUCGAGUCCUGUACGGAACG	≤ 0.5
GUUUCGUUGGCGUAAUGGUAACGUGUCUCCCUCCUAAGGAGAGGACUGCGGGUUCGAGUCCCGUACGGAACG	0.555
GUUCCGUUGGCGUAAUGGUAACGCGUCUCCCUCCUAACCAGAAGAUUGCGGGUUCGAGUCCCGUAUGGUACG	≤ 0.5
